The record followed here is ChEMBL document CHEMBL4513216, “Probing the Open Global Health Chemical Diversity Library for Multistage-Active Starting Points for Next-Generation Antimalarials” (ACS Infect Dis, 2020).

Molecules are shown by their SMILES.

The data set is described as follows: Toxicity liver stage against HepG2, at 10uM. It is filed as cell-based. Set-up: test concentration 10 uM, cell line HepG2-A16-CD81EGFP. Particulars: human, HepG2-A16-CD81EGFP cells; read-out: INHIBITION
In a few lines:
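Uninfected HepG2-A16-CD81EGFP cells, 3 × 10^3 per well, 1536-well, plated on prespotted compound at 10 μM final, parasite-free screening media added to match infected plates; puromycin 10 μM positive, DMSO 0.5% negative; run in parallel with 48 h PbLuc assay at 37 °C, 5% CO2; viability by CellTiter-Glo luminescence, normalized to controls.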
For `COc1ccccc1OCCC(=O)N1CCCC1Cn1cc(C)cn1` (configuration not stated), the cytotoxicity at 10 µM worked out at 6.02%. In the case of `COC(=O)C(C)(C)NC(=O)C1CC(=O)N(CC(C)C)C1` (configuration not stated) it was -152%; in that of `Fc1cccc(CN2C[C@@H]3COC[C@]3(COCc3ccncc3)C2)c1`, -61.1%. Turning to `COc1cccc(-c2noc(C3CCN(Cc4ccccc4C)C3)n2)c1` (configuration not stated), the cytotoxicity at 10 µM was -6.88%. The result for `Cc1cc(C(F)(F)F)nn1CCCNC(=O)C1CCN(S(C)(=O)=O)CC1` reads -4.56%; that for `CC(C)(C)C(=O)N1CCC(COCc2ccccc2)C1` (configuration not stated), 12.8%. In the case of `Cc1cc(C)n(C2CCCN(C(=O)c3c(C)noc3C)C2)n1` (configuration not stated) it was -6.41%. For `COc1ccc(C(=O)N2CC(=O)N(C3CCC3)CC(O)C2)cc1OC` (configuration not stated), the cytotoxicity at 10 µM stood at 4.35%.

With `N#Cc1ccc(N2CCC3(CCC(=O)N3CCN3CCCC3)CC2)nc1`, the cytotoxicity at 10 µM is -114%.

Turning to `Cc1csc(C(=O)N2CCCC(c3[nH]ncc3S(C)(=O)=O)C2)c1` (configuration not stated), the cytotoxicity at 10 µM was -3.17%. For the compound `Cc1nc2n(n1)CCN(S(=O)(=O)c1ccc(Cl)cc1)C2`, the cytotoxicity at 10 µM came out at 5.76%. For the compound `Cc1cc(C)n(CCC(=O)N2CCCC(n3nc(C)nc3C)C2)n1` (configuration not stated), the cytotoxicity at 10 µM is -5.61%. Take `Cc1cccc(C(=O)N2CCN(C(=O)Cc3ccccn3)CC2)c1C`: the cytotoxicity at 10 µM was -12.3%. For the compound `CCC(C#N)NC(=O)CCCOc1cccc(C(C)=O)c1` (configuration not stated), the cytotoxicity at 10 µM was -35.1%. Turning to `COc1cc(CNC(=O)CNc2cc(Cl)ccc2OC)ccn1`, the cytotoxicity at 10 µM is -8.92%. As to `COc1cnc(C2(O)CCN(C(=O)c3ccccn3)CC2)c(OC)n1`, the cytotoxicity at 10 µM was -8.99%. As for `CN1CCC/C1=N\S(=O)(=O)c1ccc(NC(=O)Cc2cccs2)cc1`, the cytotoxicity at 10 µM was -10.6%. Turning to `CCN1CCn2c(C)cnc2C12CCN(C(=O)N(C)C)CC2`, the cytotoxicity at 10 µM is 4.91%.

As to `O=C1N(Cc2ccccn2)C[C@H]2CN(C3CCOCC3)CCN12`, the cytotoxicity at 10 µM worked out at 7.94%.

For the compound `COC(=O)c1cc(OCC2CCC2)cc(C(=O)N[C@H](C)C(N)=O)c1`, the cytotoxicity at 10 µM was 16.6%.

As to `CCOc1c(Br)cc(CNCCc2nnc3n2CCCCC3)cc1OC`, the cytotoxicity at 10 µM was -59.6%. On to `Cc1ccc(OCC2CCCN(c3cc(C(N)=O)ccn3)C2)cc1` (configuration not stated), for which the cytotoxicity at 10 µM was 11.1%. For `Clc1snnc1CN1CCCC1Cn1cccn1` (configuration not stated), the cytotoxicity at 10 µM is -17.9%. In the case of `O=C(NC1CCCNC1)c1cc(COc2cccc(C(F)(F)F)c2)[nH]n1` (configuration not stated) it was -1.31%; in that of `O=C(O)c1ccccc1-n1cnc(CN2CCCc3ccccc32)c1`, 6.58%. In the case of `Cc1ccc(CNC(=O)c2cc(NC(=O)C3CC3)n(C)n2)o1`, the cytotoxicity at 10 µM was 4.82%. Regarding `CCN(Cc1cccs1)S(=O)(=O)N(C)C(C)C`, the cytotoxicity at 10 µM was -49%. With `CCN1CCCC(NC(=O)c2ccc(C)[nH]c2=O)C1` (configuration not stated), the cytotoxicity at 10 µM is 9.95%. With `COc1ccc(C(=O)N2CCC(Nc3ccc(C)nn3)CC2)c(F)c1`, the cytotoxicity at 10 µM was 1.15%.

In the case of `CC(C)n1ccnc1C1CCCN(c2ccnc3ccccc23)C1` (configuration not stated), the cytotoxicity at 10 µM is 38.4%. As for `Cc1nc(-c2cccc(N3CCC(N4CCCC(C#N)C4)CC3)c2)cs1` (configuration not stated), the cytotoxicity at 10 µM stood at 6.22%. Consider `O=S1(=O)NC(=CSCc2ccccc2)Nc2ccccc21`, for which the cytotoxicity at 10 µM worked out at 0.603%.

For the compound `CC(=O)N1CC(=O)N(c2cnn(C)c2)CC12CCN(Cc1ccco1)C2` (configuration not stated), the cytotoxicity at 10 µM turned out to be 2.41%. The result for `CC(C)C1CCC(N2CCN(CCCS(C)(=O)=O)CC2)CC1` (configuration not stated) reads 0.803%; that for `O=C(Nc1cccnc1)N(Cc1ccccc1)C1CC1`, 7.78%.

In the case of `CCN(CC)C(=O)c1ccc(COc2ccccc2C#N)o1`, the cytotoxicity at 10 µM was 1.96%. The result for `O=C(C1CCCS1)N1CCOc2cccc(F)c21` (configuration not stated) reads -6.54%; that for `CCC(O)CNc1ccc(-c2nc(CC(C)C)no2)cn1` (configuration not stated), -6.19%; that for `Cc1cc(O)n(-c2ccccc2Cl)c(=O)c1C#N`, 2.96%. With `Cc1noc(C)c1C(=O)NCC(c1ccc(F)cc1)N(C)C` (configuration not stated), the cytotoxicity at 10 µM was -0.0707%. As to `O=C(c1ccc(Br)o1)N1CCCCC1Cn1cccn1` (configuration not stated), the cytotoxicity at 10 µM was -5.31%. `CNC(=O)CNCc1c[nH]nc1-c1cc2ccccc2o1`: the cytotoxicity at 10 µM was 6.7%. Regarding `O=S(=O)(Cc1ccccc1Cl)N1CCC2(CC1)OCCS2`, the cytotoxicity at 10 µM was 0.649%. As to `O=C(NC[C@@H]1CCCO1)c1ccc(S(=O)(=O)N[C@@H]2CCNC2)cc1`, the cytotoxicity at 10 µM is -42.2%.

As to `Cc1cc2nc(O)c(O)nc2cc1S(=O)(=O)NC1CC1`, the cytotoxicity at 10 µM is 9.43%.

`Cc1n[nH]c2nc(-c3ccccc3O)cc(C(=O)O)c12`: the cytotoxicity at 10 µM is -1.55%. For the compound `CN(CC1(O)CCCN(Cc2cccc(F)c2F)C1=O)C1CCCCC1` (configuration not stated), the cytotoxicity at 10 µM was -11.1%. Turning to `CCN1CCn2nc(CCC(=O)N3CCCC3)cc2C1`, the cytotoxicity at 10 µM stood at 0.685%.

`CCCc1cnc(C)nc1NC(C)Cc1cnccn1` (configuration not stated): the cytotoxicity at 10 µM is -7.96%.

Consider `CN(C)CCN1C(=O)CCCC12CCCN(C(=O)c1cc[nH]n1)C2` (configuration not stated), for which the cytotoxicity at 10 µM was -0.225%. As for `Cc1nc(C2CCCN(C(=O)c3cnn(C(C)(C)C)c3)C2)no1` (configuration not stated), the cytotoxicity at 10 µM is 0.818%.

As for `O=C(c1cccnc1SCc1ccccc1)N1CCOCC1`, the cytotoxicity at 10 µM came out at 4.74%. Turning to `CC(C(=O)Nc1ccc(N2CCCCC2)nc1)n1ccnc1` (configuration not stated), the cytotoxicity at 10 µM was -29.8%. In the case of `Cc1ccc(Br)c(S(=O)(=O)NCc2cnn(C)c2)c1` it was 6.95%; in that of `O=C(CC1CC2(CCN(CC3CC3)CC2)Oc2ccccc21)NC1CC1` (configuration not stated), 8.5%. Consider `Cc1ccc(-c2cnnc(NCC3(N4CCOCC4)CCCC3)n2)o1`, for which the cytotoxicity at 10 µM was -6.79%. Turning to `O=C(NCc1cccnc1N1CCc2ccccc2C1)c1cnc[nH]1`, the cytotoxicity at 10 µM came to 5.97%.

As to `Cc1nc(C)n(CC2CCCN(Cc3nnc(C4CC4)o3)C2)n1` (configuration not stated), the cytotoxicity at 10 µM is -12.9%. For the compound `Cc1ncsc1C(=O)NCCSCc1cccs1`, the cytotoxicity at 10 µM was -2.11%.

For `CC1CCCN1Cc1cccc(C(=O)Nc2ccc3c(c2)CCC3=O)c1` (configuration not stated), the cytotoxicity at 10 µM is -30.9%.

On to `Cc1ncsc1CNC(=O)CCN1CCN(c2ccccn2)CC1`, for which the cytotoxicity at 10 µM amounted to 2.31%. For `Cc1cc(F)ccc1-c1ccccc1CC1CNCCNC1=O` (configuration not stated), the cytotoxicity at 10 µM is 5.08%. Turning to `Cc1csc(N2CCCN(C(=O)CCNc3ncccn3)CC2)n1`, the cytotoxicity at 10 µM is -10.5%.

On to `CCc1n[nH]c(C2CN(CCS(C)(=O)=O)CCO2)n1` (configuration not stated), for which the cytotoxicity at 10 µM was -18%. In the case of `CC(C)=CCC1(C(=O)O)CCCN(c2ccnc(N)n2)C1` (configuration not stated), the cytotoxicity at 10 µM was -13.7%. In the case of `CC(Oc1ccccc1C(F)(F)F)C(=O)NCCCC(N)=O` (configuration not stated) it was -1.73%. Consider `Cc1ccc(-c2cc(C(=O)O)sn2)cc1`, for which the cytotoxicity at 10 µM worked out at 2.2%.

For the compound `CCN(CC(=O)NC(C)C)S(=O)(=O)N1CCCCCC1`, the cytotoxicity at 10 µM amounted to 2.37%. In the case of `CCOC(=O)c1cn(CC(O)c2ccccc2OC)nn1` (configuration not stated) it was -4.06%.

As for `O=C(NCc1nc[nH]n1)c1cc(COc2cccc(C(F)(F)F)c2)[nH]n1`, the cytotoxicity at 10 µM was -3.26%. In the case of `Cn1ncc2c(NC3CCCN(C(=O)C4CC4)C3)nc(C(C)(C)C)nc21` (configuration not stated) it was 12%.

Turning to `O=S(=O)(NCC1OCCc2cn(Cc3ccccn3)nc21)C1CC1` (configuration not stated), the cytotoxicity at 10 µM was -143%.

For the compound `O=C(N1CCC(Nc2cccnn2)CC1)C1(c2ccc(F)cc2)CC1`, the cytotoxicity at 10 µM is -12.8%. Turning to `COCCn1nc(C(=O)N2CCOCC2C)ccc1=O` (configuration not stated), the cytotoxicity at 10 µM was -8.97%. Regarding `CC(Nc1ncnc2c1CCNC2)c1ccc(C(C)(C)C)cc1` (configuration not stated), the cytotoxicity at 10 µM was determined as 28%. For `Cc1cc(N2Cc3cnn(CCO)c3C2)nc(-c2ccccc2)n1`, the cytotoxicity at 10 µM was -156%. As to `CC(C)n1cnnc1CN(C)C(=O)c1ccccc1-n1cncn1`, the cytotoxicity at 10 µM is -1.49%. The result for `CN(C)C[C@H]1OC[C@@H]2CCN(C(=O)Cc3cccs3)C[C@@H]21` reads 7.13%; that for `CC(CNC(=O)c1cc(C2CC2)nc2c1cnn2C)Cn1cccn1` (configuration not stated), 3.49%; that for `CN(C)Cc1cc(=O)n2c(n1)CN(C(=O)c1ccc[nH]1)CCC2`, -123%. On to `CC1=C[C@@H](CN2CCN(C)CC2)[C@H](C(C)C)C[C@H]1Cc1nnc(C)o1`, for which the cytotoxicity at 10 µM was -0.39%. As to `COCc1cnc2n1CCN(S(=O)(=O)N(C)C)C2C` (configuration not stated), the cytotoxicity at 10 µM came to 16.8%. For the compound `CCn1cc(-c2n[nH]c(=O)n2-c2ccc(OC)c(OC)c2)c(C)n1`, the cytotoxicity at 10 µM is -9.91%. Turning to `O=c1c(=CS(=O)(=O)Nc2ccc(Cl)cc2)[nH]c(=O)n2cccc12`, the cytotoxicity at 10 µM was -7.67%.

In the case of `Cc1nc(N(C)C)nc(C)c1NC(=O)c1ccco1`, the cytotoxicity at 10 µM was determined as 1.14%. Take `CCN(C)CC(=O)N1CCC(c2cc(N3CCOCC3)nc(C)n2)CC1`: the cytotoxicity at 10 µM is 6.9%. In the case of `CN(CCCC#N)C1CCCN(Cc2noc(C3CC3)n2)C1` (configuration not stated), the cytotoxicity at 10 µM was -14.5%. Consider `CCOc1ccccc1C(CC(=O)Nc1ccncc1)NC(C)=O` (configuration not stated), for which the cytotoxicity at 10 µM was -12.6%. Regarding `COc1ccc(C2=C(C)C(N3CCc4ccccc43)=NS2(=O)=O)cc1`, the cytotoxicity at 10 µM is -4.66%. In the case of `O=c1c(Cc2ccccc2)c(O)ccn1Cc1ccco1`, the cytotoxicity at 10 µM turned out to be 5.01%. As for `NCCCn1nc(C(F)(F)F)c2c1CCC2`, the cytotoxicity at 10 µM is -8.3%. In the case of `O=C(CCNS(=O)(=O)c1ccc2c(c1)CCCC2)NCc1ccoc1` it was 5.86%.

For `N#CCCN1CC(O)CN(C(=O)c2cccc(C(F)(F)F)c2)CC1=O` (configuration not stated), the cytotoxicity at 10 µM was determined as 7.84%. For `N#CCCCn1nnc(C2(NC(=O)c3ccccc3)CCCC2)n1`, the cytotoxicity at 10 µM came to 13.6%. As to `COCCN1CCN(C=C2NN=C(c3occc3C)O2)CC1`, the cytotoxicity at 10 µM is -49.4%. For `COC(=O)c1ccc(NC(=O)CCc2ccco2)cc1`, the cytotoxicity at 10 µM was -10.5%. In the case of `c1ccc(-c2nc3c(c(NCc4n[nH]c5c4CCC5)n2)CCNC3)cc1`, the cytotoxicity at 10 µM was -12.8%.
